According to ChEMBL document CHEMBL4665721, “Mdm2 inhibitors as a platform for the design of P-glycoprotein inhibitors” (Bioorg Med Chem Lett, 2020):
Active and inactive are the calls of the source. The calls are words filed in the database; no cut-off is given here.

Assays:
Homo sapiens [1] = organism: Homo sapiens; test: Inhibition of P-gp-mediated Rhodamine-123 efflux in human p53 -/- H1299 cells assessed as Rhodamine-123 accumulation measured after 40 mins by spectrofluorimetry
Homo sapiens [2] = organism: Homo sapiens; test: Inhibition of P-gp-mediated Rhodamine-123 efflux in human MCF7 cells assessed as Rhodamine-123 accumulation measured after 40 mins by spectrofluorimetry; assay type: cell-based
How it was run: (§1)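 Cells in DMEM, 96-well plates, grown to 30% confluency, then co-treated with compounds and Rhodamine 123 (1 μM in solution). Even cell distribution checked by imaging. After 40 min, cells were washed and Rhodamine 123 fluorescence read on a plate reader (ex 488 nm, em 515-575 nm). Signal with 0.5 μM tariquidar in each line set to 100%. Triplicate; mean ± SEM.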

Homo sapiens [3] = organism: Homo sapiens; test: Inhibition of P-gp-mediated Rhodamine-123 efflux in human p53 -/- HCT-116 assessed as Rhodamine-123 accumulation measured after 40 mins by spectrofluorimetry
How it was run: as §1

HCT-116 = test: Growth inhibition of human p53 -/- NCI-HCT-116 cells upto 10 uM incubated for 48 hrs; assay type: functional, cell-based; conditions: dose microM <=10, time 48.0 hrs
How it was run: (§2)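 Cells plated in DMEM and grown 48 h in 96-well optical-bottom plates before treatment. Compounds were added as 200X dilutions of DMSO stocks and tested up to 10 μM. After 48 h, wells were washed with PBS and monolayer confluence was scored by brightfield imaging. Untreated cells served as controls. Triplicate; mean ± SEM.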

NCI-H1299 = test: Growth inhibition of human p53 -/- H1299 cells upto 10 uM incubated for 48 hrs; conditions: dose microM <=10, time 48.0 hrs
MCF7 = test: Growth inhibition of human MCF7 upto 10 uM incubated for 48 hrs; assay type: functional, cell-based; conditions: dose microM <=10, time 48.0 hrs
How it was run: as §2

Structure (SMILES) | inhibition (Homo sapiens [3]) | inhibition (Homo sapiens [1]) | inhibition (Homo sapiens [2]) | inhibition (HCT-116) | inhibition (NCI-H1299) | inhibition (MCF7)
CC(C)[C@@H](CS(=O)(=O)C(C)C)N1C(=O)[C@@](C)(CC(=O)O)C[C@H](c2cccc(Cl)c2)[C@H]1c1ccc(Cl)cc1 | inactive | Active | inactive | Active | Active | –
COc1cc2c(cc1OC)CN(CCc1ccc(NC(=O)c3cc(OC)c(OC)cc3NC(=O)c3cnc4ccccc4c3)cc1)CC2 | – | – | – | inactive | inactive | inactive
COc1ccc(C2=N[C@@H](c3ccc(Cl)cc3)[C@@H](c3ccc(Cl)cc3)N2C(=O)N2CCNC(=O)C2)c(OC(C)C)c1 | – | Active | – | – | – | –

Now from value to compound, other results behind:

inhibition (Homo sapiens [3]) | Structure (SMILES) | inhibition (Homo sapiens [1]) | inhibition (Homo sapiens [2]) | inhibition (HCT-116) | inhibition (NCI-H1299) | inhibition (MCF7)
Active | N[C@H](C(=O)OCCCOC1(c2ccc(Cl)cc2)c2ccccc2C(=O)N1Cc1ccc(Cl)cc1)c1ccccc1 (stereo not given in full) | Active | Active | – | – | –
Active | O=C(NCc1ccc(F)cc1)c1ccc(/C=C2\C(=O)N(CN3CCN(Cc4cccc(Cl)c4)CC3)c3ccc(Cl)cc32)cc1 | Active | Active | – | – | –
